Experimental findings from ChEMBL document CHEMBL3808335, “Discovery of KLS-13019, a Cannabidiol-Derived Neuroprotective Agent, with Improved Potency, Safety, and Permeability” (ACS Med Chem Lett, 2016) are described below.

Data set [1] can be described thus: Neuroprotective activity in rat hippocampal neurons assessed as protection against ethanol induced cell death after 5 hrs by propidium iodide staining based fluorimetric analysis. The class given is functional, Hippocampal neurone. The method, boiled down: (§1)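 Ethanol (30 mM) used as toxin. Viability read by CFDA fluorescence, cell death by propidium iodide. Full efficacy defined as the fluorescence of neurons without toxin.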

A short description of data set [2]: Neuroprotective activity in rat hippocampal neurons assessed as protection against ammonium acetate induced cell death by measuring neuronal viability after 5 hrs by carboxyfluorescein diacetate dye based fluorimetric analysis. The class given is functional, Hippocampal neurone. The method, boiled down: (§2)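 Ammonium acetate (300 μM) used as toxin. Viability read by CFDA fluorescence, cell death by propidium iodide. Full efficacy defined as the fluorescence of neurons without toxin.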

Data set [3] in a line: Neuroprotective activity in rat hippocampal neurons assessed as protection against ammonium acetate induced cell death after 5 hrs by propidium iodide staining based fluorimetric analysis. The class given is functional, Hippocampal neurone. The method, boiled down: as §2
Data set [4] is described as follows: Neuroprotective activity in rat hippocampal neurons assessed as protection against ethanol induced cell death by measuring neuronal viability after 5 hrs by carboxyfluorescein diacetate dye based fluorimetric analysis. The class given is functional, Hippocampal neurone. An outline of the steps:
as §1

Data set [5] is described as follows: Apparent permeability from apical to basolateral side in human Caco cells. The settings on record: Caco-2. On the technique in general: Caco-2 cells form a polarised layer with tight junctions and transporters.
A short description of data set [6]: Kinetic aqueous solubility of the compound at pH 7.4.
In data set [7] the test system is MDR1. The data set is described as follows: Apparent permeability from apical to basolateral side in MDCK cells expressing MDR1. The note with it: dog.
The nature of data set [8]: Toxicity in rat hippocampal neurons assessed as neuronal viability after 5 hrs by carboxyfluorescein diacetate dye based fluorimetric analysis. On the set-up: species or system Hippocampal neurone. The note with it: read-out: TC50.
Data set [9] deals with T1, Cannabinoid receptor 1 (Homo sapiens, UniProt P21554). The data set is described as follows: Displacement of [3H]CP 55940 from human recombinant CB1 receptor expressed in CHO cell membranes at 10 uM after 120 mins by scintillation counting analysis. For orientation: In a radioligand displacement assay an active substance lowers the binding of a labelled ligand.
T1 sequence (P21554 whole entry): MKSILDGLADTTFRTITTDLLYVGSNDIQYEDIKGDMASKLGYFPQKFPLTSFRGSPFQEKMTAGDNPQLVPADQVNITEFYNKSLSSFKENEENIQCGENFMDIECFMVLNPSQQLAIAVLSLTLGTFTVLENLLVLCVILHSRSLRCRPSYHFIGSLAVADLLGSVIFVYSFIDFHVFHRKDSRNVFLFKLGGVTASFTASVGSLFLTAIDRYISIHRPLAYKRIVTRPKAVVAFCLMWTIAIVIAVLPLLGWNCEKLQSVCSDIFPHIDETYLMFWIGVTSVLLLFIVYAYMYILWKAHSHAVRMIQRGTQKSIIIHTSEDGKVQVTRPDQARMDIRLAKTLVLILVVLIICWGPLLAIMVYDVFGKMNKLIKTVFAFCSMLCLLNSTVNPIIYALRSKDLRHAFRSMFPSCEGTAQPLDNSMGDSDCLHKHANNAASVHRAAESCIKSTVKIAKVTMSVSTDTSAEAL
For data set [10], the target named is Cannabinoid receptor 2 (Homo sapiens) (UniProt P34972). The data set is described as follows: Displacement of [3H]WIN 55212-2 from human recombinant CB2 receptor expressed in CHO cell membranes at 10 uM after 120 mins by scintillation counting analysis.
Cannabinoid receptor 2 (Homo sapiens), sequence (P34972 whole entry): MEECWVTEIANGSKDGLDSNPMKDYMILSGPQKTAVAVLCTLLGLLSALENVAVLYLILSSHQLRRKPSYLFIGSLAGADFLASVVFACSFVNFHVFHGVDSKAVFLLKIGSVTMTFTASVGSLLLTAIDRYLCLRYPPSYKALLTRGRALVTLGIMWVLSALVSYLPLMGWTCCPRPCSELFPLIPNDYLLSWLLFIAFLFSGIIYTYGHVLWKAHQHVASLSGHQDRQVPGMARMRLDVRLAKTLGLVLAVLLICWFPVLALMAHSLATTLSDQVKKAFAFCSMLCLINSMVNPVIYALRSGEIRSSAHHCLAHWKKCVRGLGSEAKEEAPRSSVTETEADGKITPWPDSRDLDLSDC
Data set [11] in a line: Efflux ratio of permeability from basolateral to apical over apical to basolateral side in human Caco cells. The settings on record: Caco-2.
For data set [12], the system named is MDR1. The data set is described as follows: Efflux ratio of permeability from basolateral to apical over apical to basolateral side in MDCK cells expressing MDR1. The note with it: dog.
Data set [13] can be described thus: in vitro. The settings on record: rat, rat hippocampal neurons.
The target of data set [14] is T1, Cannabinoid receptor 1. The data set is described as follows: Displacement of [3H]CP 55940 from human CB1 receptor after 1 hr by liquid scintillation spectrometry.
Where [15] appears, read: Rattus norvegicus, Hippocampal neurone, 5 h, read-out: EC50.

What is called EC50 is the concentration at which the effect is half-maximal. One may read the Papp A→B as how fast a substance crosses the layer from the apical side. For orientation: kinetic solubility means solubility judged after dilution from a stock solution rather than from solid. As usually defined, the inhibition is how much of the control response was suppressed. What is called efflux ratio is a quotient of directional permeabilities that is used to spot active efflux. The term Ki denotes the equilibrium dissociation constant of an inhibitor or competing ligand from its target. A higher Ki goes with a looser hold on the target.

Converted amounts (≈) assume the structure as drawn. Where only a bound is given, the exact number is not on record here.

As to `C=C(C)[C@@H]1CCC(C)=C[C@H]1c1c(O)cc(CC2COC2)cc1O`, the EC50 was 10 µM in data set [1] (setting [15]), 35 µM in data set [2] (setting [15]), 20 µM in data set [3] (setting [15]) and 18 µM in [4] (setting [15]).

Turning to `C=C(C)[C@@H]1CCC(C)=C[C@H]1c1c(O)cc(CCCCC)cc1O` [CANNABIDIOL], the EC50 is 3 µM in data set [1] (setting [15]), 2 µM in [2] (setting [15]), 4 µM in data set [3] (setting [15]) and 1 µM in [4] (setting [15]). In addition, the values for the Papp A→B in data set [5] and in data set [7] were less than 1.5 ×10⁻⁶ cm/s and less than 2.23 ×10⁻⁶ cm/s, respectively. For the same compound, the kinetic solubility in [6] turned out to be 17 µM (≈ 5.35 µg/mL). For the same compound, in data set [8], the CC50 at 5 h was found to be 33 µM.

Regarding `C=C(C)[C@@H]1CCC(C)=C[C@H]1c1c(O)cc(CC(=O)N2CCOCC2)cc1O`, the EC50 in [1] (setting [15]), in data set [2] (setting [15]), in data set [3] (setting [15]) and in data set [4] (setting [15]) was more than 100 µM in each case.

In the case of `C=C(C)[C@@H]1CCC(C)=C[C@H]1c1c(O)cc(CCn2ccnn2)cc1O`, the 50% effective concentration (EC50) in data set [1] (setting [15]) came out at 2 µM; in data set [2] (setting [15]), 3 µM; in data set [3] (setting [15]) it was 1 µM; in data set [4] (setting [15]), 5 µM. Besides, the values for the inhibition in [9] and in data set [10] were 6% and 1%, respectively. For the same compound, the CC50 at 5 h in [8] is more than 100 µM.

For `C=C(C)[C@@H]1CCC(C)=C[C@H]1c1c(O)cc(CC2CN(C(C)=O)C2)cc1O`, the efflux ratio is 0.53 in data set [11] and 1.02 in data set [12]. Moreover, the half-maximal effective concentration (EC50) in data set [1] (setting [15]) was 0.05 µM; in data set [2] (setting [15]), 0.04 µM; in data set [3] (setting [15]) it was 0.04 µM; in [4] (setting [15]) it was 0.08 µM. Further, the results for the inhibition in data set [9] and in [10] were 13% and 56%, respectively. The Papp A→B came out at 49 ×10⁻⁶ cm/s in data set [5] and 35 ×10⁻⁶ cm/s in [7]. The same compound showed a kinetic solubility in data set [6] of 87 µM (≈ 30.9 µg/mL). Moreover, in data set [13], the selectivity ratio at 5 h was 7500. In addition, the CC50 at 5 h in data set [8] is 300 µM.

`C=C(C)[C@@H]1CCC(C)=C[C@H]1c1c(O)cc(CCn2nccn2)cc1O`: the EC50 in [1] (setting [15]), in [2] (setting [15]), in [3] (setting [15]) and in [4] (setting [15]) was more than 100 µM throughout.

For `C=C(C)[C@@H]1CCC(C)=C[C@H]1c1c(O)cc(CCNC(C)=O)cc1O`, the 50% effective concentration (EC50) in data set [1] (setting [15]) was 17 µM; in [2] (setting [15]) it was more than 100 µM; in data set [3] (setting [15]), more than 100 µM; in [4] (setting [15]), 30 µM.

Regarding `C=C(C)[C@@H]1CCC(C)=C[C@H]1c1c(O)cc(CCCCC(=O)O)cc1O`, the EC50 in data set [1] (setting [15]) came out at 7 µM; in data set [2] (setting [15]), 4 µM; in data set [3] (setting [15]), 30 µM; in data set [4] (setting [15]), 10 µM.

In turn, `CCCCCCC(C)(C)c1cc(O)c(C2CCCCC2)c(O)c1` registered an inhibition constant Ki in [14] of 0.011 µM.

On to `C=C(C)[C@@H]1CCC(C)=C[C@H]1c1c(O)cc(CC2CN(C)C2)cc1O`, for which the EC50 result in [1] (hippocampal neurone), in data set [2] (hippocampal neurone), in [3] (hippocampal neurone) and in data set [4] (hippocampal neurone) was “ND(toxic)” in each case.

As for `C=C(C)[C@@H]1CCC(C)=C[C@H]1c1c(O)cc(CCOCC)cc1O`, the 50% effective concentration (EC50) is 3 µM in [1] (setting [15]), 36 µM in [2] (setting [15]), 0.2 µM in data set [3] (setting [15]) and 0.3 µM in [4] (setting [15]).

For `C=C(C)[C@@H]1CCC(C)=C[C@H]1c1c(O)cc(CCN2CCOCC2)cc1O`, the half-maximal effective concentration (EC50) in data set [1] (setting [15]) is 24 µM; in data set [2] (setting [15]), more than 100 µM; in [3] (setting [15]), 20 µM; in data set [4] (setting [15]), 5 µM.

On to `C=C(C)[C@@H]1CCC(C)=C[C@H]1c1c(O)cc(O)cc1CC1CN(C(C)=O)C1`, for which the EC50 in data set [1] (setting [15]), in data set [2] (setting [15]), in data set [3] (setting [15]) and in data set [4] (setting [15]) was more than 100 µM throughout.

Turning to `C=C(C)[C@@H]1CCC(C)=C[C@H]1c1c(O)cc(CCCCCO)cc1O`, the 50% effective concentration (EC50) in [1] (setting [15]) is more than 100 µM; in [2] (setting [15]) it was more than 100 µM; in [3] (setting [15]), more than 100 µM; in data set [4] (setting [15]), 54 µM.

With `C=C(C)[C@@H]1CCC(C)=C[C@H]1c1c(O)cc(CC2CN(C(=O)OCC)C2)cc1O`, the results for the efflux ratio in data set [11] and in data set [12] were 0.5 and 0.97, respectively. The half-maximal effective concentration (EC50) in data set [1] (setting [15]) stood at 0.02 µM; in data set [2] (setting [15]), 0.11 µM; in data set [3] (setting [15]), 0.05 µM; in [4] (setting [15]) it was 0.03 µM. Also, the inhibition turned out to be 19% in data set [9] and 37% in data set [10]. The apical-to-basolateral permeability (Papp A→B) came to 22 ×10⁻⁶ cm/s in data set [5] and 11 ×10⁻⁶ cm/s in [7]. This compound displayed a kinetic solubility in [6] of 16.6 µM (≈ 6.4 µg/mL). For the same compound, the selectivity ratio at 5 h in data set [13] turned out to be 900. The CC50 at 5 h in [8] was more than 100 µM.
